Compound activity: PubChem, The Scripps Research Institute Molecular Screening Center
PAFAH1B2 inh: PAFAH1B2 (human) inhibition | P68402 | recombinant PAFAH1B2, FP-rhodamine activity probe, fluorescence polarization | inhibition, % at 3.39 µM | hit rate 1.2% among 340,000;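 active = inhibition above the mean of all tested compounds plus 3 SD, cut at about 24% in these data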;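 also: 0% = enzyme with DMSO and 100% = wells lacking PAFAH1B2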
ASAP1 GAP inh: blocks human ASAP1-stimulated Arf1 GTP hydrolysis | inhibition, % at 16.5 µM | GDP FP detection | hit rate 0.19% among 360,000 | Q9ULH1; in the data active = inhibition above about 25%;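 also: 0% = vehicle with enzyme and substrate and 100% = no enzyme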
Target sequence (Q9ULH1 325-724 limits assumed): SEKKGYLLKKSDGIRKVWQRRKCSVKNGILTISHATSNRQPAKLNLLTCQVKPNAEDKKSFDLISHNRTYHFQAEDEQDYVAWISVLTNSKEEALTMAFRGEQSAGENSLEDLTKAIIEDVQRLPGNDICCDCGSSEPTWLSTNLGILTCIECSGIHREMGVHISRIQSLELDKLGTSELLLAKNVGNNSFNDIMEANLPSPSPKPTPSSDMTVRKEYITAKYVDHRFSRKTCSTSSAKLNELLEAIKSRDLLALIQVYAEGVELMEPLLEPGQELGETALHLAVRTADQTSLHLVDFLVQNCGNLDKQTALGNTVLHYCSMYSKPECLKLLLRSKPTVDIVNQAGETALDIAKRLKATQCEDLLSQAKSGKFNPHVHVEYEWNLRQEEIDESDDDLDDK
pPAFAH inh: inhibitors of human plasma PAF acetylhydrolase (pPAFAH). Q13093. recombinant pPAFAH, FP-rhodamine probe fluorescence polarization. hit rate 1.5% among 330,000. inhibition, % at 3.39 µM;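 active = inhibition above the mean inhibition across the screen plus 3 SD, cut at about 25% in these data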;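 also: inhibitors block binding of the rhodamine activity-based probe so polarization drops; 0% = enzyme with DMSO and 100% = wells lacking pPAFAH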
PAFAH1B3 inh: PAFAH1B3 (human) inhibition; recombinant PAFAH1B3, FP-rhodamine probe, fluorescence polarization; inhibition, % at 3.39 µM; hit rate 0.28% among 340,000;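 active = inhibition above the screen-wide average of all tested compounds plus 3 SD, cut at about 25% in these data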;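 also: 0% = enzyme with DMSO only and 100% = wells lacking PAFAH1B3 protein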
ARFGAP1 inh: inhibits rat ARF GTPase activating protein 1; Q62848; Arfgap1-stimulated ARF1 GTP hydrolysis, GDP FP detection; inhibition, % at 16.5 µM; hit rate 0.26% among 360,000;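 active = inhibition above a per-plate limit, mean inhibition of low control wells plus 3 SD, cut at about 25% in these data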;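 also: 0% = DMSO wells with enzyme and 100% = wells lacking Arfgap1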
Target sequence (Q62848 1-136 limits assumed): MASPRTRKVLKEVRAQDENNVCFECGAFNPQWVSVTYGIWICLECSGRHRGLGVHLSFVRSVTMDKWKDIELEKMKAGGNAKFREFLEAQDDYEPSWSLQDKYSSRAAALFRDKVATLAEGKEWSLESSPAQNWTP
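Material: truncated rat Arfgap1 GAP domain; Incubation: compound-enzyme preincubation 20 min, reaction 120 min, detection 60 min, 25 °C; Read-out: percent inhibition of Arfgap1-stimulated GTP hydrolysis; Technique: FP, GDP Alexa 633 tracer displaced from anti-GDP antibody, 620/688 nm; Controls: No-Arfgap1 wells (100%) versus DMSO full-reaction wells (0%); Replication: single well per compound.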
PAFAH2 FP inh: PAFAH2 (human) inhibition. Q99487. recombinant PAFAH2, FP-rhodamine activity probe, fluorescence polarization. inhibition, % at 3.39 µM. hit rate 0.99% among 340,000. AID 492956;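 active = inhibition above the mean over all tested compounds plus 3 SD, cut at about 30% in these data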;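 also: inhibitors block probe labeling of enzyme so polarization drops; 0% = enzyme with DMSO and 100% = wells lacking PAFAH2 protein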
* hit, by the source's call; . = not tested or not shown. This is a sample that favours compounds with a hit; in the whole collection about 2.7% have one here.

SMILES	PAFAH1B2 inh	ASAP1 GAP inh	pPAFAH inh	PAFAH1B3 inh	ARFGAP1 inh	PAFAH2 FP inh
COC(=O)c1c(NC(=O)COC(=O)CCNS(=O)(=O)c2ccc(NC(C)=O)cc2)sc(C)c1C	-4	-11	9	-1	-4	-2
O=C(Cc1ccc(Cl)cc1)NCCc1ccc(F)cc1	.	-9	-6	.	1	.
COc1ccc(NC(=O)C2Cc3c(-c4cccc(C(N)=O)c4)ccnc3O2)cc1 (stereo not drawn)	.	2	.	.	7	.
O=C(O)COc1ccccc1C(Nc1ccccn1)c1cc(Cl)c2cccnc2c1O (stereo not drawn)	2	-9	32*	3	6	29
CCCCN1C(=O)C(=O)N(CC(=O)Nc2sc(CC)cc2C(=O)OCC)C1=O	6	4	33*	3	8	-2
O=C1S/C(=C\c2ccc(O)c([N+](=O)[O-])c2)C(=O)N1c1ccccc1Cl	3	0	34*	21	-10	27
O=C(N[C@@H](Cc1ccccc1)C(=O)OCc1ccccc1)c1nc[nH]c1C(=O)NCc1ccccc1	0	-9	33*	-6	7	13
C[C@@H]1ON(C)[C@H]2C[C@H]3c4cc(-c5ccc6c(c5)OCO6)ccc4CCN3C[C@@H]12	.	-16	.	.	-15	.
C=CCNc1cccc2c1S(=O)(=O)N[C@H](CC(C)C)CO2	.	1	.	.	-2	.
CC12CC3CC(C)(C1)CC(C(=O)N1CCN(C(=O)c4ccco4)CC1)(C3)C2	35*	-1	6	11	9	6
O=C(CNSc1ccc([N+](=O)[O-])cc1[N+](=O)[O-])OCc1ccccc1	.	13	.	.	-2	.
Oc1ccc(Cl)cc1N=Cc1sc2ccccc2c1Cl	6	-6	8	8	9	0
CC(NS(=O)(=O)c1ccccc1Cl)C1CC2CCC1C2 (stereo not drawn)	26*	0	3	0	8	-9
O=C(OCc1nnc(-c2ccccc2)o1)c1cc(=O)c2ccccc2o1	5	-8	7	1	3	0
CCS(=O)(=O)c1ccc(O)c(NC(=O)COc2ccc(Br)cc2)c1	34*	14	5	3	8	80*
Cc1ccc(C)c(NC(=O)CSc2sc3c(O)cc(=O)[nH]c3c2C#N)c1	4	0	18	10	5	18
O=C(COC(=O)C1CC2C=CC1C2)Nc1ccc2c(c1)OC(F)(F)O2 (stereo not drawn)	0	-5	26*	1	2	46*
COCCNc1ncnc2c1[nH]c1ccccc12	5	1	28*	6	3	-3
COc1ccc2c(c1)[C@@]1(OCCC=C[C@H]1C)C(=O)N2Cc1ccccc1C(F)(F)F	.	-1	.	.	2	.
O=C(N[C@H](Cc1ccccc1)C(=O)N1CCN(c2ncccn2)CC1)[C@H]1O[C@@H](n2ccc(=O)[nH]c2=O)[C@H](O)[C@@H]1O	.	-2	.	.	1	.
Cc1ccc(NC(=O)COc2coc(CN3CCc4ccccc4C3)cc2=O)c(C)c1	9	-5	25*	8	-10	4
Cc1cccc(NCc2ccc(Br)cc2)n1	30*	-4	4	-2	4	-12
CC(C)(C)OC(=O)N1CCC(NC(=O)c2nc[nH]c2C(=O)NCC(=O)OCc2ccccc2)CC1	-4	-1	33*	0	1	-3
O=C(NCc1ccc2c(c1)OCO2)C(=O)NCC1OCCCN1S(=O)(=O)c1ccccc1 (stereo not drawn)	.	-7	.	.	-10	.
CCOc1ccc(NS(=O)(=O)c2ccc(NC(C)=O)c(OC)c2)cc1	3	-8	25*	7	-4	-5
SMILES	PAFAH1B2 inh	ASAP1 GAP inh	pPAFAH inh	PAFAH1B3 inh	ARFGAP1 inh	PAFAH2 FP inh
COCCNC(=O)c1cccc2c(-c3ccnn3C)coc12	.	-3	.	.	3	.
Cc1ccccc1NC(=O)COC(=O)C1=COCCO1	3	-15	0	7	10	21
Cc1ccc(OC(C)C(=O)Nc2ccc(S(=O)(=O)Nc3cc(C)on3)cc2)cc1 (stereo not drawn)	3	7	-1	1	-8	7
Cc1ccc(S(=O)(=O)N2CCOCC2)cc1NC(=O)COC(=O)COc1ccccc1[N+](=O)[O-]	-1	0	3	3	-7	3
Nc1nnc2cc(Br)ccc2n1	.	3	.	.	6	.
Cc1cccc(SCc2noc(C(=O)NCC3CCCO3)c2C(=O)O)c1 (stereo not drawn)	0	8	5	9	4	11
CC(C)(C)C1CCc2c(sc(NC(=O)C3CC=CCC3C(=O)O)c2C#N)C1 (stereo not drawn)	59*	-1	31*	10	-10	12
CC(=O)Nc1ccc(S(=O)(=O)N2CCC(C(=O)O)(c3ccccc3)CC2)cc1	6	5	1	4	0	2
O=C(Nc1cccc(Cl)c1)N1CCN2C(=O)c3ccccc3C12c1ccccc1 (stereo not drawn)	25*	5	0	-3	-2	-6
CCOC(=O)C1CSCCS(=O)(=O)N1Cc1cccc(F)c1 (stereo not drawn)	.	-10	.	.	-2	.
Cc1ccc(SCCC(=O)OCC(=O)Nc2ccc(C(N)=O)cc2)cc1	26*	7	8	1	20	13
Cc1ccc(CS(=O)(=O)CC(C)(O)c2ccc(Cl)cc2)cc1 (stereo not drawn)	27*	-5	8	-8	0	-1
COc1cc(CC(=O)N2CCN(S(=O)(=O)c3ccc(C)cc3)CC2)cc(OC)c1OC	4	5	2	-2	-1	-3
Cc1cc(C)cc(NC(=O)CCC(=O)N2CCSc3ccccc32)c1	6	0	12	1	-3	0
COc1ccc(CNS(=O)(=O)c2cc(Cl)ccc2N2CC[C@@H](O)C2)cc1	.	10	.	.	4	.
O=C(NCCC1=CCCCC1)C1CCCN(S(=O)(=O)c2ccccc2)C1 (stereo not drawn)	27*	-1	9	4	-5	4
CC[C@]1(C(=O)OC)[C@H]2C(=O)N(Cc3ccccc3)C(=O)[C@H]2[C@H]2CN=C(SC)N21	1	8	3	8	10	1
CCCCCCN1CCN(C2CN(Cc3ccc(F)cc3)S(=O)(=O)C2)CC1 (stereo not drawn)	.	7	.	.	0	.
Cc1ccc(C2CC(=O)Oc3cc(O)ccc32)cc1 (stereo not drawn)	24*	10	17	34*	2	26
O=C(NC(=S)NNC(=O)c1ccccc1O)c1cccnc1	19	-4	16	26*	-7	60*
COc1cc(C2Nc3cccc4cccc(c34)N2)ccc1O	25*	0	5	37*	13	-29
O=S1(=O)Nc2c(ccc3cccnc23)-c2ccccc21	5	.	27*	12	.	12
O=C(CNc1ccc2c(c1)OCO2)N/N=C\c1cn(Cc2ccccc2)c2ccccc12	4	-2	30*	4	11	-9
